Reference: PubChem BioAssay AID602423 (Sanford-Burnham Center for Chemical Genomics, 2012)
Activity calls are given as the source filed them.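 The calls were made as follows: active = IC50 at or below 20 µM; inactive = the rest.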

These compounds were tested against glucose-6-phosphate dehydrogenase-6-phosphogluconolactonase (PfGluPho), Plasmodium falciparum 3D7 (assay: PfGluPho enzyme inhibitors, SAR follow-up, biochemical, fluorescence intensity, dose response, set 4 (AID 602423)). Conditions: recombinant PfGluPho, resazurin-diaphorase NADPH fluorescence.
How it was run: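 System: PfGluPho, the glucose-6-phosphate dehydrogenase of Plasmodium falciparum. Quantity: enzyme 0.05 µg/mL. Benchmarks: low control wells lacking glucose-6-phosphate substrate. Also added: G6P 20 µM, NADP 3 µM. Compound dosing: dose-response series. Technique: coupled fluorescence, Ex 530/Em 590 nm. Schedule: enzyme reaction 2 h at room temperature in darkness.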

Row | IC50 | SMILES
1 | inactive | CCCCCCN1CCCC1CNC(=O)c1ccc2c(c1)NC(=O)c1ccccc1S2 (configuration not stated)
2 | > 80 µM (inactive) | CCN1CCC[C@@H]1CNC(=O)c1ccc2c(c1)NC(=O)c1ccccc1N2
3 | 0.187 µM | CCN1CCC[C@@H]1CNC(=O)c1ccc2c(c1)NC(=O)c1cccc(C)c1S2
4 | 2.98 µM | CCN1CCC[C@@H]1CNC(=O)c1ccc2c(c1)NC(=O)c1ccc(F)cc1S2
5 | inactive | CCN1CCC(NC(=O)c2ccc3c(c2)NC(=O)c2ccccc2S3)C1 (configuration not stated)
6 | inactive | CCN1CCC[C@@H]1CNC(=O)c1ccc2c(c1)NC(=O)c1cc(C)ccc1S2
7 | 19.9 µM | CCCCN1CCCC1CNC(=O)c1ccc2c(c1)NC(=O)c1ccccc1S2 (configuration not stated)
8 | 15.1 µM | CCCN1CCC[C@@H]1CNC(=O)c1ccc2c(c1)NC(=O)c1ccccc1S2

Continued, compound first:

Row | SMILES | IC50
9 | CCCN1CCCCC1CNC(=O)c1ccc2c(c1)NC(=O)c1ccccc1S2 (configuration not stated) | inactive
10 | CCN1CCC[C@@H]1CNC(=O)c1ccc2c(c1)NC(=O)c1cc(F)ccc1S2 | inactive
11 | CCCN1CCC(NC(=O)c2ccc3c(c2)NC(=O)c2ccccc2S3)C1 (configuration not stated) | inactive
12 | CN1CCCC1CNC(=O)c1ccc2c(c1)NC(=O)c1ccccc1S2 (configuration not stated) | inactive
13 | CCN1CCCCC1CNC(=O)c1ccc2c(c1)NC(=O)c1ccccc1S2 (configuration not stated) | > 80 µM (inactive)
14 | CN1CCCCC1CNC(=O)c1ccc2c(c1)NC(=O)c1ccccc1S2 (configuration not stated) | inactive
15 | O=C(NC[C@H]1CCCN1)c1ccc2c(c1)NC(=O)c1ccccc1S2 | inactive
16 | O=C(NCC1CCCCN1)c1ccc2c(c1)NC(=O)c1ccccc1S2 (configuration not stated) | inactive
17 | CN1CCC(NC(=O)c2ccc3c(c2)NC(=O)c2ccccc2S3)C1 (configuration not stated) | > 80 µM (inactive)
